Results taken from ChEMBL document CHEMBL3244312, “Cannabinoids. 1. 1-Amino- and 1-mercapto-7,8,9,10-tetrahydro-6H-dibenzo [b,d]pyrans” (1977).
Calls of active or inactive are those of the source. The calls are words filed in the database; no cut-off is given here.

What was measured:
Mus musculus [1] = assay: CNS activity in mouse assessed as alteration of exploratory behaviour at 20 mg/kg, po; type: functional, organism-based; design: dose 20 mg/kg
In short: (§1)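 Mice in groups of five, dosed orally, placed in doughnut-shaped activity cages (six infrared photocells) 90 min post-dose. Beam breaks counted cumulatively at 30, 60, 90 and 120 min in cage ([…]) plus 120-min total. Counts compared with vehicle-injected controls. Compounds dissolved in acetone.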

Rattus norvegicus [2] = assay: CNS activity in septal-lesioned rat assessed as decrease in hyperreactivity behaviour at 10 mg/kg, po; type: functional, organism-based; design: dose 10 mg/kg
In short: (§2)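 Septal-lesioned rats rated hyperreactive at score ≥11 used as their own controls; oral dosing. Reactivity rated at 30, 60, 120, 240, 300 min post-dose. P value = postdrug rating sum / predrug sum per period. E value = mean of ten 30-min periods over 300 min, interpolated, / predrug sum. Student's t test, p<0.01.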

Rattus norvegicus [3] = assay: CNS activity in rat assessed as protection against muricide at 10 mg/kg, po; type: functional, organism-based; design: dose 10 mg/kg
In short: (§3)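 Rats with innate mouse-killing behaviour, control kill time under 5 s; three rats per dose, oral dosing, vehicle controls at equal injection volume. Muricide scored 15–360 min post-dose (0 = 0–59 s, 1 = 60–120 s, 2 = >120 s). Scores converted to percent protection versus vehicle; Student's t test for significance.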

Rattus norvegicus [4] = assay: CNS activity in po dosed rat assessed as protection against muricide; type: functional; settings: for minimal effective dose: Rattus norvegicus, po, read-out: MED; in short: as §3
Mus musculus [5] = assay: CNS activity in po dosed mouse assessed as alteration of exploratory behaviour; type: functional; settings: for minimal effective dose: Mus musculus, po, read-out: MED; in short: as §1
Rattus norvegicus [6] = assay: CNS activity in po dosed septal-lesioned rat assessed as decrease in hyperreactivity behaviour; type: functional; settings: for minimal effective dose: Rattus norvegicus, po, read-out: MED; in short: as §2

CCCCCc1cc(N)c2c(c1)OC(C)(C)C1=C2CC(C)CC1 (racemic)
Activity (Mus musculus [1]): inactive | Activity (Rattus norvegicus [2]): inactive | Activity (Rattus norvegicus [3]): inactive

CCCCCCC(C)(C)c1cc(O)c2c(c1)OC(C)(C)C1=C2CC(C)CC1 (stereo in doubt; l-4c)
MED (Rattus norvegicus [4]): 1.25 mg/kg

CCCCCCC(C)(C)c1cc(O)c2c(c1)OC(C)(C)C1=C2CC(C)CC1 (racemic)
minimal effective dose (Mus musculus [5]): 0.62 mg/kg | minimal effective dose (Rattus norvegicus [6]): 1.25 mg/kg | MED (Rattus norvegicus [4]): 0.62 mg/kg

CCCCCCC(C)(C)c1cc(N)c2c(c1)OC(C)(C)C1=C2CC(C)CC1 (stereo in doubt; l-10c) [listing 1 of 2 here]
Activity (Rattus norvegicus [2]): inactive

CCCCCCC(C)(C)c1cc(N)c2c(c1)OC(C)(C)C1=C2CC(C)CC1 (stereo in doubt; l-10c) [listing 2 of 2 here]
MED (Mus musculus [5]): 5 mg/kg | MED (Rattus norvegicus [4]): 10 mg/kg

CCCCCc1cc(S)c2c(c1)OC(C)(C)C1=C2CC(C)CC1 (racemic)
Activity (Mus musculus [1]): inactive | Activity (Rattus norvegicus [2]): inactive | Activity (Rattus norvegicus [3]): inactive

CCCCCC(C)C(C)c1cc(O)c2c(c1)OC(C)(C)C1=C2CC(C)CC1 (racemic)
minimal effective dose (Mus musculus [5]): 0.62 mg/kg | minimal effective dose (Rattus norvegicus [6]): 5 mg/kg | minimal effective dose (Rattus norvegicus [4]): 2.5 mg/kg

CCCCCC(C)C(C)c1cc(S)c2c(c1)OC(C)(C)C1=C2CC(C)CC1 (racemic)
Activity (Mus musculus [1]): inactive | Activity (Rattus norvegicus [2]): inactive | Activity (Rattus norvegicus [3]): inactive

CCCCCC(C)C(C)c1cc(NC)c2c(c1)OC(C)(C)C1=C2CC(C)CC1 (racemic)
minimal effective dose (Mus musculus [5]): 20 mg/kg | Activity (Rattus norvegicus [2]): inactive | Activity (Rattus norvegicus [3]): inactive

CCCCCC(C)C(C)c1cc2c(c(N(C)C)c1)C1=C(CCC(C)C1)C(C)(C)O2 (racemic)
minimal effective dose (Mus musculus [5]): 20 mg/kg | Activity (Rattus norvegicus [2]): inactive | Activity (Rattus norvegicus [3]): inactive

CCCCCCC(C)(C)c1cc(N)c2c(c1)OC(C)(C)C1=C2CC(C)CC1 (racemic) [listing 1 of 2 here]
Activity (Rattus norvegicus [2]): inactive

CCCCCCC(C)(C)c1cc(N)c2c(c1)OC(C)(C)C1=C2CC(C)CC1 (stereo in doubt; d-10c) [listing 1 of 2 here]
MED (Mus musculus [5]): 10 mg/kg

CCCCCc1cc(NC(C)=O)c2c(c1)OC(C)(C)C1=C2CC(C)CC1 (racemic)
Activity (Mus musculus [1]): inactive | Activity (Rattus norvegicus [2]): inactive | Activity (Rattus norvegicus [3]): inactive

CCCCCCC(C)(C)c1cc(N)c2c(c1)OC(C)(C)C1=C2CC(C)CC1 (stereo in doubt; d-10c) [listing 2 of 2 here]
Activity (Rattus norvegicus [2]): inactive | Activity (Rattus norvegicus [3]): inactive

CCCCCc1cc2c(c(N(C)C)c1)C1=C(CCC(C)C1)C(C)(C)O2 (racemic)
Activity (Mus musculus [1]): inactive | Activity (Rattus norvegicus [2]): inactive | Activity (Rattus norvegicus [3]): inactive

CCCCCC(C)C(C)c1cc(NC(C)=O)c2c(c1)OC(C)(C)C1=C2CC(C)CC1 (racemic)
Activity (Mus musculus [1]): inactive | Activity (Rattus norvegicus [2]): inactive | minimal effective dose (Rattus norvegicus [4]): 10 mg/kg

CCCCCC(C)C(C)c1cc(N)c2c(c1)OC(C)(C)C1=C2CC(C)CC1 (racemic)
minimal effective dose (Mus musculus [5]): 2.5 mg/kg | minimal effective dose (Rattus norvegicus [6]): 10 mg/kg | minimal effective dose (Rattus norvegicus [4]): 5 mg/kg

CCCCCCC(C)(C)c1cc(N)c2c(c1)OC(C)(C)C1=C2CC(C)CC1 (racemic) [listing 2 of 2 here]
minimal effective dose (Mus musculus [5]): 5 mg/kg | minimal effective dose (Rattus norvegicus [4]): 10 mg/kg

CCCCCCC(C)(C)c1cc(NS(C)(=O)=O)c2c(c1)OC(C)(C)C1=C2CC(C)CC1 (racemic)
minimal effective dose (Mus musculus [5]): 20 mg/kg | Activity (Rattus norvegicus [2]): inactive | Activity (Rattus norvegicus [3]): inactive

CCCCCCC(C)(C)c1cc(O)c2c(c1)OC(C)(C)C1=C2CC(C)CC1 (stereo in doubt; d-4c)
MED (Mus musculus [5]): 0.31 mg/kg | MED (Rattus norvegicus [6]): 2.5 mg/kg | MED (Rattus norvegicus [4]): 5 mg/kg

CCCCCc1cc(O)c2c(c1)OC(C)(C)C1=C2CC(C)CC1 (racemic)
Activity (Mus musculus [1]): inactive | Activity (Rattus norvegicus [2]): inactive | minimal effective dose (Rattus norvegicus [4]): 10 mg/kg
